Several values for one entry are separate records, joined by “and”; a condition that tells them apart may be missing. Equal entries are not always repeated. Entries after “also recorded” stand apart in the source; their conditions may differ. Where two headings read alike, the source gives them in different places. Marks after values point to notes of the source that are not given here.
Legend:
[1] = Cyclic voltammetry in acetonitrile; assay type: physicochemical; conditions: 0.10 M TBAP, irreversible reduction peak
[2] = tested on: HeLa cells; experiment: Puromycin incorporation assay; assay type: cell-based; conditions: 10 μM, 2 h, then puromycin
Outline: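 HeLa cells were exposed for 2 h to 10 μM test compound or DMSO vehicle. Puromycin (10 μM) was then added, and cells were harvested 10 min later. Lysis was in TBS/1% Triton X-100. Samples were run on SDS-PAGE and blotted to PVDF, with blocking in 5% milk/0.1% Tween-20. Anti-puromycin was applied overnight at 4 °C, then HRP secondary 1 h at room temperature. Detection was by ECL, normalised to β-actin.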

[3] = tested on: HeLa cells; experiment: Intracellular luminescence by confocal fluorescence microscopy; assay type: cell-based; conditions: 10 μM, 2 h
Outline: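 HeLa cells were kept in DMEM with 10% FBS at 37 °C and 5% CO2. 1 × 10^5 cells were seeded on glass-bottom dishes, and after 24 h they were exposed to the test compound (10 μM in DMEM) for 2 h. Cells were then washed with PBS and imaged in HEPES imaging buffer, pH 7.4. Confocal excitation was 405 nm with 410–550 nm emission. Corrected total cell fluorescence was averaged over at least ten cells.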

[4] = tested on: HeLa cells; experiment: MTT cytotoxicity assay in HeLa cells; assay type: cell-based; conditions: 48 h incubation
Outline: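 HeLa cells were grown in DMEM with 10% FBS at 37 °C, 5% CO2. Cells were seeded at 4000/well and rested 24 h, then medium was replaced with test-compound dilutions for 48 h. Stocks were in PBS or DMSO. MTT (1 mg/mL in DMEM) was added for 4 h. Formazan was dissolved in 8:1 DMSO/pH 10 glycine buffer and read at 570 nm. Viability was normalised to untreated wells: three independent experiments, six replicates per concentration.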

[5] = Emission spectra and emission quantum yield in PBS; assay type: physicochemical; conditions: PBS pH 7.4, ≤1% DMSO, air-equilibrated; for emission quantum yield Φ: relative to quinine sulfate
Outline: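 Spectra were taken in PBS pH 7.4 with ≤1% DMSO. Quantum yield was set relative to quinine sulfate (Φ = 0.52, 0.5 M H2SO4), cross-checked against harmaline (Φ = 0.32, 0.05 M H2SO4). Excitation was 350 nm, keeping absorbance below 0.1. At least five concentrations of sample and standard were measured. Absorbance at 350 nm was plotted against integrated emission.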

[6] = tested on: CHOP; experiment: CHOP expression Western blot; assay type: cell-based; conditions: HeLa cells, 10 μM, 24 h
Outline: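 HeLa cells were exposed for 24 h to 10 μM test compound or DMSO vehicle. Lysis was in TBS (pH 7.5) with 1% Triton X-100, DNase and protease inhibitors, on ice 30 min. Samples were run on SDS-PAGE and blotted to PVDF. Blocking was 5% BSA/0.1% Tween-20. Anti-CHOP was applied overnight at 4 °C, then HRP secondary 1 h at room temperature. Detection was by ECL, with β-actin as loading control.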

[7] = Luminescence lifetime measurements in PBS; assay type: physicochemical; conditions: for luminescence lifetime τ: air-equilibrated PBS, 10 μM; for luminescence lifetime τN2: nitrogen-saturated PBS (pH 7.4)
Outline: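 Test compound was measured at 10 μM in PBS. Time-resolved photon counts were collected in 40 ns bins and fitted to a standard exponential decay. For deoxygenated samples, nitrogen was bubbled through the PBS solution for 20 min before measurement.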

[8] = tested on: HeLa cells; experiment: Thioflavin T; assay type: cell-based; conditions: 10 μM, 30 min post-treatment
Outline: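 About 1 × 10^5 HeLa cells were seeded on glass-bottom dishes. After 24 h they were loaded with 5 μM ThT for 2 h, washed, and given fresh medium. Test compound (10 μM) was added in imaging buffer. Confocal images were taken at 0 and 30 min (ex 405 nm, em 410–550 nm). Corrected total cell fluorescence was computed as integrated density minus cell area × mean background.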

[9] = PBS pH 7.4; cited from earlier work
[10] = Maximum tolerated dose; assay type: in vivo; conditions: injections in mice
[11] = tested on: A2780 ovarian cancer xenografts; experiment: In vivo tumor growth inhibition, A2780 ovarian cancer xenografts; set-up: species or system NSG mice
Outline: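 NSG mice, about 7 weeks old, received A2780 tumour fragments from propagation mice implanted subcutaneously in the left flank. Groups of at least five were treated once tumours exceeded 100 mm3. Dosing was tail-vein injection twice weekly with vehicle (20% DMSO/PBS) or 5, 10 or 20 mg/kg test compound. Body weight and caliper tumour volume were tracked blinded over 27 days. Endpoints were a dimension >30 mm or burden […]; survival was compared with vehicle.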

[12] = Biodistribution in mice; assay type: in vivo; conditions: BALB/c mice
Outline: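 Female BALB/c mice, 6 weeks old, received a 99mTc tricarbonyl isonitrile analogue (51–104 μCi) with the Re test compound (0.2 μmol; 10 μmol/kg) together through a tail vein catheter in 10% EtOH/saline. Animals were killed at 1, 2 and 4 h, and blood (cardiac puncture), organs, muscle, femur and urine were collected. For Re, tissues were digested in nitric acid for 20 h at 25 °C and measured by ICP-OES with a 20 ppm Tb internal standard. Results were expressed as %ID/g.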

[13] = tested on: HeLa cells; conditions: MTT assay; cited from earlier work
[14] = a week in aqueous solution, even in the presence of glutathione; cited from earlier work
[15] = Solubility in water or PBS; assay type: physicochemical
[16] = air-equilibrated PBS; cited from earlier work
[17] = tested on: HeLa cells; experiment: Mitochondria morphology; assay type: cell-based; conditions: 10 μM, up to 30 min
Outline: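 HeLa cells were loaded with MitoTracker Red FM and Hoechst 33342 for 30 min, then washed. At the microscope, test compound was added to 10 μM final in HEPES imaging buffer (pH 7.4). Confocal images were taken every 2 min up to 30 min: MitoTracker ex 561/em 630–700 nm, Hoechst ex 405/em 410–550 nm. Individual mitochondria were counted in ImageJ at 0, 14 and 30 min, alongside untreated cells.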

[18] = tail vein injection, 0.2 μmol Re / ~100 μCi 99mTc

Row | Molecule | Epc [1] [V vs SCE] | inhibition of protein synthesis (puromycin incorporation) [2] | IC50 [4] | emission maximum λ [5] [nm] | emission quantum yield Φ [5] | CHOP expression [6] | luminescence lifetime τ [7] [μs] | luminescence lifetime τN2 [7] [μs] | increase in ThT fluorescence [8] | other results
1 | fac-[Re(CO)3(tbutylbpy)(ptolICN)]OTf [TRIP-7a] | −1.30 | most efficient inhibition of protein synthesis | 1.2 ± 0.5 µM | 518 | 7.7 ± 0.2% | induce CHOP expression | 0.7 | 1.6 | ≥ 2 fold | intracellular localization pattern [3]: distributed evenly throughout the cytoplasm
2 | Cc1ccc2ccc3ccc(C)nc3c2n1.O=S(=O)([O-])C(F)(F)F.[C-]#[N+]c1ccc(C)cc1.[C-]#[O+].[C-]#[O+].[C-]#[O+].[Re+] [TRIP-1a, fac-[Re(CO)3(dmphen)(ptolICN)]OTf] | −1.25 | most efficient inhibition of protein synthesis | – | – | – | induce CHOP expression | – | 3.5 | ≥ 2 fold | emission maximum λ [9]: 505 nm; emission quantum yield Φ [9]: 3.1 ± 0.3%; maximum tolerated dose, no obvious sign of distress [10]: ≥ 40 mg/kg; effect on tumor growth rate ([11]; 5 mg/kg i.v. twice weekly, 20% DMSO/PBS): no effect on tumor growth rate; effect on tumor growth rate ([11]; 10 mg/kg i.v. twice weekly, 20% DMSO/PBS): no effect on tumor growth rate; effect on tumor growth ([11]; 20 mg/kg i.v. twice weekly, 20% DMSO/PBS): inhibit tumor growth; also recorded: significantly inhibits tumor growth; prolongation of survival relative to the control group ([11]; 20 mg/kg twice weekly): 150%; average tumor volume relative to the vehicle-treated group ([11]; 20 mg/kg, days 10 to 20 after beginning treatment): less than half; side effects / body weight changes ([11]; highest concentrations of TRIP-1a, tumor-bearing NSG mice): minimal body weight changes; local reaction on administration ([11]; i.v. formulation in 20% DMSO/PBS): severe local inflammation; rhenium content in blood, muscle and bone ([12]; ICP-OES): below detectable levels; heart and lung accumulation [12, 18]: accumulate in the heart and lungs; kidney uptake [12, 18]: large; liver uptake [12, 18]: moderate; spleen uptake [12, 18]: taken up to a much higher extent in this organ compared to TTIP; intracellular localization pattern [3]: primarily localized around the nucleus in a punctate pattern; IC50 [13]: 1.4 ± 0.2 µM; degradation in aqueous solution [14]: no measurable degradation; solubility [15]: up to 2 mM; luminescence lifetime τ [16]: 1.1^c μs
3 | Cc1ccc(N=[C]=[Re+]2(=[C]=O)(=[C]=O)(=[C]=O)[N]3C=CC=c4ccc5c(c43)[N]2C=CC=5)cc1.O=S(=O)([O-])C(F)(F)F [TRIP-2a, fac-[Re(CO)3(phen)(ptolICN)]OTf] | −1.18 | – | 5.8 ± 0.5 µM | 512 | 5.3 ± 0.4% | – | 1.8 | 10.9 | – | –
4 | O=S(=O)([O-])C(F)(F)F.[C-]#[N+]c1ccc(C)cc1.[C-]#[O+].[C-]#[O+].[C-]#[O+].[Re+].c1ccc(-c2ccccn2)nc1 [TRIP-3a, fac-[Re(CO)3(bpy)(ptolICN)]OTf] | −1.18 | not effective translation inhibitors | 27.5 ± 0.6 µM | 523 | 6.3 ± 0.2% | – | 0.7 | 1.0 | – | change in mitochondrial morphology (mitochondrial fission) [17]: did not give rise to any changes in mitochondrial morphology
5 | fac-[Re(CO)3(dmbpy)(ptolICN)]OTf [TRIP-4a] | −1.30 | – | 7.6 ± 0.3 µM | 516 | 6.7 ± 0.1% | – | 0.8 | 1.3 | – | –
6 | fac-[Re(CO)3(dmobpy)(ptolICN)]OTf [TRIP-5a] | −1.33 | – | 8.4 ± 1.9 µM | 525 | 3.9 ± 0.3% | – | 0.4 | 0.7 | – | –
7 | fac-[Re(CO)3(CF3bpy)(ptolICN)]OTf [TRIP-6a] | – | not effective translation inhibitors | 53 µM and 53.1 µM | 584 | 0.8% and 0.8 ± 0.1% | except for the least cytotoxic compound TRIP-6a | 0.1 | 0.1 | unable to change the ThT fluorescence levels relative to untreated cells | change in mitochondrial morphology (mitochondrial fission) [17]: did not give rise to any changes in mitochondrial morphology
8 | N.N.[Cl][Pt][Cl] [cisplatin, reference compound] | – | – | – | – | – | – | – | – | – | IC50 [13]: 6.6 ± 0.7 µM

From PMC8114230 (Inorganic chemistry, 2020)
